Legend:
[1] = target: Sphingosine 1-phosphate receptor 3 (Homo sapiens, UniProt Q99500); assay: Agonist activity at human recombinant S1PR3 expressed in CHO cell membranes assessed as [35S]GTPgammaS binding preincubated for 30 mins followed by [35S]GTPgammaS addition measured after 1 hr by topcount analysis; format: functional
How it was run: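 Membranes from CHO cells expressing recombinant human S1P1 or S1P3 were used. Buffer was 20 mM Hepes pH 7.4, 100 mM NaCl, 5 mM MgCl2, 0.1% fatty-acid-free BSA, 2.5% DMSO and 50 pM 35S-GTPgammaS. GDP was […] for S1P3. Compound was preincubated 30 min at rt, then incubated 1 h at rt with 35S-GTPgammaS. Bound label was collected by filtration and counted. Specific binding was taken against 10 uM S1P. EC50 was the 50%-of-specific-binding concentration, reported as the geometric mean of at least three independent duplicate runs.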

[2] = target: Sphingosine 1-phosphate receptor 1 (Homo sapiens, UniProt P21453); assay: Agonist activity at human recombinant S1PR1 expressed in CHO cell membranes assessed as [35S]GTPgammaS binding preincubated for 30 mins followed by [35S]GTPgammaS addition measured after 1 hr by topcount analysis
Sequence of Sphingosine 1-phosphate receptor 1 (P21453 whole entry): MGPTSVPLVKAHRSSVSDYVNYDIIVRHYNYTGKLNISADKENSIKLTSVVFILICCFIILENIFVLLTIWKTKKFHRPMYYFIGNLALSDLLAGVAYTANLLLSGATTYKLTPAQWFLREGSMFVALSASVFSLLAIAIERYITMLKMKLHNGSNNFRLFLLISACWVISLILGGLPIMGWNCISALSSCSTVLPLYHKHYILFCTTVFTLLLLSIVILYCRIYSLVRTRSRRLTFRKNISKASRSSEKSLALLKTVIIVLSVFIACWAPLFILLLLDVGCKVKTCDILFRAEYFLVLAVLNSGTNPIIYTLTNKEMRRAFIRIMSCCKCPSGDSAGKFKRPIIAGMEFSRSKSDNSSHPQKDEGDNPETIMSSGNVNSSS

[3] = Selectivity ratio of EC50 for human recombinant S1PR3 expressed in CHO cell membranes to EC50 for human recombinant S1PR1 expressed in CHO cell membranes; format: cell-based
How it was run: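 Compound and membranes are pre-incubated 30 min at rt, then incubated 1 h at rt, filtered and counted. EC50 is the concentration giving 50% of S1P-defined specific binding, as the geometric mean of ≥3 independent duplicate runs. Ratio = EC50 S1PR3/EC50 S1PR1.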

Sequence of Sphingosine 1-phosphate receptor 3 (Q99500 whole entry): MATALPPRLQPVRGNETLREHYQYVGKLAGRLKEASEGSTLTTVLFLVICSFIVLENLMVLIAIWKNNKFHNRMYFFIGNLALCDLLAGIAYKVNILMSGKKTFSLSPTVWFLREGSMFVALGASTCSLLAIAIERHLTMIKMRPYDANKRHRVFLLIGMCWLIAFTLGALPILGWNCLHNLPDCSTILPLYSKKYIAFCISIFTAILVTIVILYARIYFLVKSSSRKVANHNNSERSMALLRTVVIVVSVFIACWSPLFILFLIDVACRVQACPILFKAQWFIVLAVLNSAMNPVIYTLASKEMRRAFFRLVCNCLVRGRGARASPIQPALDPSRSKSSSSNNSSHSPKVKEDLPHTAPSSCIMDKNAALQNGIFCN

SMILES | EC50 [1] | EC50 [2] | Ratio EC50 [3]
CCc1cc(-c2noc(-c3ccc(CNC)cc3)n2)cc(C)c1OC[C@@H](O)CNC(=O)CO | > 10000 nM | 2090 nM | > 4.8
CCc1cc(-c2nc(-c3cc(C)c(OC[C@@H](O)CNC(=O)CO)c(CC)c3)no2)ccc1CN(CC)CC | 210 nM | 1 nM | 210
CCc1cc(-c2noc(-c3cccc(CNC)c3)n2)cc(C)c1OC[C@@H](O)CNC(=O)CO | > 10000 nM | 190 nM | > 53
CCc1cc(-c2noc(-c3cc(C)nc(CN4CCCC4)c3)n2)cc(C)c1OC[C@@H](O)CNC(=O)CO | > 10000 nM | 95 nM | > 105
CCc1cc(-c2noc(-c3sc(CN(C)CC(C)C)c(C)c3C)n2)cc(C)c1OC[C@@H](O)CNC(=O)CO | 2300 nM | 55 nM | 42
CCc1cc(-c2noc(-c3cc(C)c(CNCC(C)C)s3)n2)cc(C)c1OC[C@@H](O)CNC(=O)CO | 1400 nM | 20 nM | 70
CCc1cc(-c2nc(-c3cc(C)c(CCC(=O)NCCO)c(CC)c3)no2)cnc1N(C)C(C)C | – | 5.1 nM | –
CCc1cc(-c2noc(-c3cc(C)nc(CN(C)C)c3)n2)cc(C)c1OC[C@@H](O)CNC(=O)CO | > 10000 nM | 40 nM | > 250
CCc1cc(-c2noc(-c3cc(C)c(CN(C)C)c(C)c3)n2)cc(C)c1OC[C@@H](O)CNC(=O)CO | 5500 nM | 69 nM | > 80
CCCNCc1cccc(-c2nc(-c3cc(C)c(OC[C@@H](O)CNC(=O)CO)c(CC)c3)no2)c1 | > 10000 nM | 305 nM | > 33
CCc1cc(-c2noc(-c3ccc(CNCC(C)C)c(C)c3)n2)cc(C)c1OC[C@@H](O)CNC(=O)CO | > 10000 nM | 270 nM | > 37
CCc1cc(CN(C)CC(C)C)cc(-c2nc(-c3cc(C)c(OC[C@@H](O)CNC(=O)CO)c(CC)c3)no2)c1 | 8 nM | 1.1 nM | 7
CCc1cc(-c2noc(-c3cc(CN(C)CC(C)C)cc(C(C)C)c3)n2)cc(C)c1OC[C@@H](O)CNC(=O)CO | 1.4 nM | 1.1 nM | < 2
CCCc1cc(CN(C)CC(C)C)cc(-c2nc(-c3cc(C)c(OC[C@@H](O)CNC(=O)CO)c(CC)c3)no2)c1 | 3.5 nM | 2.8 nM | < 2
CCc1cc(-c2noc(-c3cc(C)nc(CN(CC)CC)c3)n2)cc(C)c1OC[C@@H](O)CNC(=O)CO | 8100 nM | 45 nM | 180
CCc1cc(-c2noc(-c3cc(C)cc(CNCC(C)C)c3)n2)cc(C)c1OC[C@@H](O)CNC(=O)CO | 2100 nM | 15 nM | 140
CCc1cc(-c2noc(-c3sc(CN(C)C)c(C)c3C)n2)cc(C)c1OC[C@@H](O)CNC(=O)CO | 4400 nM | 6.4 nM | 687
CCCCN(C)Cc1cc(-c2nc(-c3cc(C)c(OC[C@@H](O)CNC(=O)CO)c(CC)c3)no2)cc(C)n1 | 1500 nM | 4.3 nM | 349
CCc1cc(-c2noc(-c3cc(C)nc(CN(CC)CC)c3)n2)cc(C)c1OC[C@@H](O)CO | – | 110 nM | –
CCc1cc(-c2noc(-c3ccc(CN4CCCC4)c(C)c3)n2)cc(C)c1OC[C@@H](O)CNC(=O)CO | 3100 nM | 50 nM | 62
CCc1cc(-c2nnc(-c3cc(C)nc(N(CC)CC)c3)o2)cc(C)c1OC[C@@H](O)CNC(=O)CO | – | 7.9 nM | –
CCc1cc(-c2noc(-c3ccc(C)c(CNCC(C)C)c3)n2)cc(C)c1OC[C@@H](O)CNC(=O)CO | > 10000 nM | 2350 nM | > 4

The next lines start with results.

EC50 [1] | EC50 [2] | SMILES | Ratio EC50 [3]
560 nM | 10 nM | CCc1cc(-c2noc(-c3ccc(CN(CC)CC)c(C)c3)n2)cc(C)c1OC[C@@H](O)CNC(=O)CO | 56
3200 nM | – | CCc1cc(-c2noc(-c3ccc(CN(C)C)c(C)c3)n2)cc(C)c1OC[C@@H](O)CNC(=O)CO | –
> 10000 nM | 26 nM | CCc1cc(-c2noc(-c3cc(C)c(C=O)s3)n2)cc(C)c1OC[C@@H](O)CNC(=O)CO | –
2900 nM | 310 nM | CCCCN(C)Cc1cc(-c2nc(-c3cc(C)c(OC[C@@H](O)CNC(=O)CO)c(CC)c3)no2)ccc1C | 9
> 10000 nM | 385 nM | CCc1cc(-c2noc(-c3ccc(C)c(CN(C)C)c3)n2)cc(C)c1OC[C@@H](O)CNC(=O)CO | > 26
370 nM | 14 nM | CCCN(C)Cc1sc(-c2nc(-c3cc(C)c(OC[C@@H](O)CNC(=O)CO)c(CC)c3)no2)c(C)c1C | 26
> 10000 nM | 14 nM | CCc1cc(-c2noc(-c3cc(C)c(CNC)s3)n2)cc(C)c1OC[C@@H](O)CNC(=O)CO | > 714
9000 nM | 285 nM | CCc1cc(-c2noc(-c3ccc(C)c(CN(C)CC)c3)n2)cc(C)c1OC[C@@H](O)CNC(=O)CO | 32
910 nM | 14 nM | CCc1cc(-c2noc(-c3ccc(CN(C)CC)c(C)c3)n2)cc(C)c1OC[C@@H](O)CNC(=O)CO | 65
120 nM | 0.7 nM | CCCCN(C)Cc1sc(-c2nc(-c3cc(C)c(OC[C@@H](O)CNC(=O)CO)c(CC)c3)no2)cc1C | 171
870 nM | 8.5 nM | CCCN(C)Cc1cc(-c2nc(-c3cc(C)c(OC[C@@H](O)CNC(=O)CO)c(CC)c3)no2)cc(C)n1 | 102
> 10000 nM | 189 nM | CCc1cc(-c2noc(-c3ccc(CNC)s3)n2)cc(C)c1OC[C@@H](O)CNC(=O)CO | > 53
> 10000 nM | 293 nM | CCNCc1ccc(-c2nc(-c3cc(C)c(OC[C@@H](O)CNC(=O)CO)c(CC)c3)no2)s1 | > 34
> 10000 nM | 160 nM | CCc1cc(-c2noc(-c3ccc(CN(C)C)cc3)n2)cc(C)c1OC[C@@H](O)CNC(=O)CO | > 62
20 nM | 0.5 nM | CCCN(C)Cc1sc(-c2nc(-c3cc(C)c(OC[C@@H](O)CNC(=O)CO)c(CC)c3)no2)cc1CC | 40
350 nM | 5.3 nM | CCCCN(C)Cc1ccc(-c2nc(-c3cc(C)c(OC[C@@H](O)CNC(=O)CO)c(CC)c3)no2)cc1C | 66
100 nM | 1 nM | CCc1cc(-c2nc(-c3cc(C)c(OC[C@@H](O)CNC(=O)CO)c(CC)c3)no2)ccc1CN(C)CC | 100
1700 nM | 2.8 nM | CCc1cc(-c2noc(-c3cc(C)c(CN(C)CCO)s3)n2)cc(C)c1OC[C@@H](O)CNC(=O)CO | 607
4300 nM | 305 nM | CCCN(C)Cc1cc(-c2nc(-c3cc(C)c(OC[C@@H](O)CNC(=O)CO)c(CC)c3)no2)ccc1C | 14
120 nM | 0.6 nM | CCCN(C)Cc1sc(-c2nc(-c3cc(C)c(OC[C@@H](O)CNC(=O)CO)c(CC)c3)no2)cc1C | 200
> 10000 nM | 155 nM | CCc1cc(-c2noc(-c3cc(C)c(CN(C)CCN(C)C)s3)n2)cc(C)c1OC[C@@H](O)CNC(=O)CO | > 64
> 10000 nM | 5.4 nM | CCc1cc(-c2noc(-c3ccc(CN(C)C)s3)n2)cc(C)c1OC[C@@H](O)CNC(=O)CO | > 1850
4600 nM | 6.8 nM | CCc1cc(-c2noc(-c3ccc(CN(C)CC)s3)n2)cc(C)c1OC[C@@H](O)CNC(=O)CO | 676
45 nM | 0.3 nM | CCc1cc(-c2nc(-c3cc(C)c(OC[C@@H](O)CNC(=O)CO)c(CC)c3)no2)sc1CN(C)C | 150
1200 nM | 97 nM | CCc1cc(-c2noc(-c3ccc(C)c(CN(C)CC(C)C)c3)n2)cc(C)c1OC[C@@H](O)CNC(=O)CO | 12
> 10000 nM | 230 nM | CCc1cc(-c2noc(-c3ccc(CN(C)C)cc3C)n2)cc(C)c1OC[C@@H](O)CNC(=O)CO | > 43
380 nM | 4.1 nM | CCCN(C)Cc1cc(C)cc(-c2nc(-c3cc(C)c(OC[C@@H](O)CNC(=O)CO)c(CC)c3)no2)c1 | 93
> 10000 nM | 203 nM | CCc1cc(-c2noc(-c3ccc(CNC(C)C)s3)n2)cc(C)c1OC[C@@H](O)CNC(=O)CO | > 49
> 10000 nM | 490 nM | CCc1cc(-c2noc(-c3cc(CN(C)CC(C)C)ccc3C)n2)cc(C)c1OC[C@@H](O)CNC(=O)CO | > 20
150 nM | 1.3 nM | CCc1cc(-c2noc(-c3cc(C)c(CN(C)CC)s3)n2)cc(C)c1OC[C@@H](O)CNC(=O)CO | 115

From ChEMBL document CHEMBL3797028, “Novel S1P1 receptor agonists - Part 4: Alkylaminomethyl substituted aryl head groups” (Eur J Med Chem, 2016)
